Experimental data as given in ChEMBL document CHEMBL4359881, “Novel antiacanthamoebic compounds belonging to quinazolinones” (Eur J Med Chem, 2019).
The source made the active and inactive calls. The calls are words filed in the database; no cut-off is given here.

Assays:
Acanthamoeba castellanii [1] = assay: Antiamoebic activity against Acanthamoeba castellanii T4 genotype ATCC 50492 trophozites assessed as reduction in viable cells at 50 ug/ml incubated for 24 hrs by trypan blue staining based hemocytometric method relative to control; assay type: functional; details: T4 genotype ATCC 50492, 24 h
Summary of the method: (§1)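 Trophozoites from PYG cultures at 30 °C were detached on ice and resuspended in PBS. They were exposed at 5×10^5 per well in RPMI-1640 at 30 °C for 24 h, stained with 0.1% Trypan blue for 5 min, and unstained cells were counted by hemocytometer. Untreated cells were the negative control and chlorhexidine the positive control. Significance was tested against methanol solvent. Duplicates; mean ± SE.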

Acanthamoeba castellanii [2] = assay: Antiamoebic activity against Acanthamoeba castellanii T4 genotype ATCC 50492 trophozites assessed as reduction in viable cells at 100 ug/ml incubated for 24 hrs by trypan blue staining based hemocytometric method relative to control; assay type: functional; details: T4 genotype ATCC 50492, 24 h; summary of the method: as §1
Acanthamoeba castellanii [3] = assay: Antiamoebic activity against Acanthamoeba castellanii T4 genotype ATCC 50492 assessed as increase in surface disintegration at 100 ug/ml incubated for 2 hrs by FE-SEM analysis; assay type: functional, organism-based
Summary of the method: (§2)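 Trophozoites were treated with compound, then fixed on glass coverslips in 2.5% glutaraldehyde in PBS at 4 °C for 2 h. Samples were dehydrated through 50–100% ethanol, air-dried and sputter-coated with platinum. Surface morphology was imaged by FESEM at several scales, with untreated amoebae for comparison.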

Acanthamoeba castellanii [4] = assay: Antiamoebic activity against Acanthamoeba castellanii T4 genotype ATCC 50492 assessed as increase in pore formation at 100 ug/ml incubated for 2 hrs by FE-SEM analysis; assay type: functional, organism-based; summary of the method: as §2
Acanthamoeba castellanii [5] = assay: Inhibition of Acanthamoeba castellanii T4 genotype ATCC 50492 excystation at 100 ug/ml incubated with pre-formed cysts for 72 hrs by hemocytometric method; assay type: functional, organism-based
Summary of the method: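 Cysts were formed by plating 1×10^6 trophozoites on 1.5% non-nutrient agar at 30 °C for up to 2 weeks, then scraped into PBS. 1×10^5 cysts were incubated with compound in PYG at 30 °C for 72 h, and emerging trophozoites were counted by hemocytometer. Duplicates; mean ± SE; two-tailed two-sample t-test.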

HaCaT [6] = assay: Cytotoxicity against human HaCaT cells at 100 ug/ml incubated for 24 hrs by LDH release assay; assay type: cell-based
Summary of the method: (§3)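 HaCaT keratinocytes were grown in RPMI-1640 with 10% FBS and Nu-serum and seeded to a monolayer over 24 h. Compound was applied for 24 h at 37 °C in 5% CO2, and LDH in the supernatant was measured. Medium alone gave the baseline and 0.1% Triton X-100 gave total lysis. Duplicates; mean ± SE.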

Acanthamoeba castellanii [7] = assay: (§4) Antiamoebic activity against Acanthamoeba castellanii T4 genotype ATCC 50492 infected in human HaCaT cells assessed as reduction in amoeba-induced host cell cytopathogenicity at 100 ug/ml preincubated with amoeba for 2 hrs followed by incubation of suspension with host cell for 24 hrs by LDH release assay; assay type: functional, organism-based
Summary of the method: (§5)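 Amoebae were pretreated with compound for 2 h at 30 °C, pelleted at 3000g for 5 min, and resuspended in fresh RPMI-1640 to remove compound. They were then added to HaCaT monolayers for 24 h at 37 °C in 5% CO2. Supernatant LDH was read at 492 nm. % cytotoxicity was calculated against untreated and 0.1% Triton X-100 lysed cells. Duplicates; mean ± SE.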

HaCaT [8] = assay: Cytotoxicity against human HaCaT cells at 100 ug/ml incubated for 24 hrs by LDH release assay relative to control; assay type: cell-based; summary of the method: as §3
Acanthamoeba castellanii [9] = assay: Inhibition of Acanthamoeba castellanii T4 genotype ATCC 50492 trophozites encystation at 100 ug/ml incubated for 72 hrs by hemocytometric method; assay type: functional, organism-based
Summary of the method: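 5×10^5 trophozoites in PBS were pretreated with compound for 15 min at room temperature. They were then transferred into encystation medium (50 mM MgCl2, 10% glucose) at 30 °C for 72 h. Trophozoites were lysed with 0.25% SDS for 10 min, and SDS-resistant cysts were counted by hemocytometer. Duplicates; mean ± SE; two-tailed t-test.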

Acanthamoeba castellanii [10] = assay: as §4, with “assay relative to control” for “assay”; assay type: functional; details: T4 genotype ATCC 50492, HaCaT; summary of the method: as §5
Acanthamoeba castellanii [11] = assay: Antiamoebic activity against Acanthamoeba castellanii T4 genotype ATCC 50492 trophozites assessed as reduction in viable cells at 100 ug/ml incubated for 24 hrs by trypan blue staining based hemocytometric method; assay type: functional, organism-based; summary of the method: as §1

SMILES | inhibition at 50 µg/mL (Acanthamoeba castellanii [1]) | inhibition at 100 µg/mL (Acanthamoeba castellanii [2]) | Activity (Acanthamoeba castellanii [3]) | Activity (Acanthamoeba castellanii [4]) | inhibition (Acanthamoeba castellanii [5]) | Activity (HaCaT [6]) | inhibition (Acanthamoeba castellanii [7]) | Activity (HaCaT [8]) | inhibition (Acanthamoeba castellanii [9]) | inhibition at 100 µg/mL (Acanthamoeba castellanii [10]) | inhibition (Acanthamoeba castellanii [11])
Cc1ccc(-n2cnc3c(C)cccc3c2=O)cc1 | > 50% | > 50% | Active | Active | Active | Non-Toxic | Active | – | – | – | –
Cc1cccc2c(=O)n(-c3cccc(Br)c3)cnc12 | > 50% | > 50% | – | – | Active | – | Active | 11% | – | – | –
Cc1cccc2c(=O)n(-c3cccc(Cl)c3)cnc12 | > 50% | > 50% | – | – | Active | Non-Toxic | Active | – | – | – | –
Cc1ccccc1-n1cnc2c(C)cccc2c1=O | > 50% | > 50% | – | – | Active | Non-Toxic | – | – | Active | 100% | –
Cc1cc(C)cc(-n2cnc3c(C)cccc3c2=O)c1 | – | – | – | – | Active | Non-Toxic | Active | – | – | – | inactive
Cc1cccc2c(=O)n(-c3ccccc3I)cnc12 | > 60% | > 80% | – | – | Active | – | – | 8% | Active | 100% | –
Cc1cccc2c(=O)n(-c3ccc(Cl)cc3)cnc12 | > 50% | > 50% | – | – | Active | Non-Toxic | Active | – | – | – | –
Cc1cccc2c(=O)n(-c3cccc(F)c3)cnc12 | > 50% | > 80% | – | – | Active | Non-Toxic | Active | – | – | – | –
Cc1cccc2c(=O)n(-c3ccc(F)cc3)cnc12 | > 60% | > 80% | Active | Active | Active | Non-Toxic | – | – | – | 100% | –
COc1ccc(OC)c(-n2cnc3c(C)cccc3c2=O)c1 | > 50% | > 50% | – | – | Active | Non-Toxic | Active | – | – | – | –
Cc1cccc2c(=O)n(-c3ccc(I)cc3)cnc12 | > 60% | > 50% | – | – | Active | Non-Toxic | – | – | – | 100% | –
COc1ccc(-n2cnc3c(C)cccc3c2=O)cc1 | > 50% | > 50% | – | – | Active | Non-Toxic | Active | – | – | – | –
Cc1cccc2c(=O)n(-c3ccc(Br)cc3)cnc12 | > 50% | > 50% | – | – | Active | Non-Toxic | Active | – | – | – | –
Cc1cccc2c(=O)n(-c3ccc(F)cc3F)cnc12 | > 50% | > 50% | – | – | Active | Non-Toxic | Active | – | Active | – | –
CSc1cccc(-n2cnc3c(C)cccc3c2=O)c1 | > 50% | > 50% | – | – | Active | Non-Toxic | Active | – | – | – | –
N=C(NCCCCCCNC(=N)NC(=N)Nc1ccc(Cl)cc1)NC(=N)Nc1ccc(Cl)cc1 | – | – | – | – | Active | – | – | – | – | – | –
